# Shown are actives, neighbours in structure and some others; about 1.8% of the full set was active somewhere.
# L929 necroptosis = blocks zVAD induced death of L929 cells. L929 zVAD necroptosis rescue, ATP luminescence, 24 h; with zVAD 60 µM. viability rescue, % at 10 µM. hit rate 0.38% among 220,000;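 active means activation, scaled between plate controls, above about 75%, limit read from the data; inactive means activation under that limit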;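 further: 0% = zVAD with DMSO and 100% = DMSO alone without zVAD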
# Autophagy mod = autophagy modulation, high-content screen; AID 463193; calls only at 10 µM (by protocol); MEF GFP-LC3 puncta imaging; test concentration mostly 10 µM; hit rate 0.98% among 190,000;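 active means percentage of spot-positive cells more than 3 SD above its plate mean, without a fluorescence outlier flag or 80% toxicity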;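 further: spot-positive cell cutoff set from DMSO-treated cells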
# Furin inh = blocks human furin protease activity. P09958. purified furin, fluorogenic substrate cleavage. inhibition, % at 20 µM or 30 µM. hit rate 0.061% among 220,000; in the data active means inhibition above about 25%
# Target sequence (P09958 108-714 limits assumed): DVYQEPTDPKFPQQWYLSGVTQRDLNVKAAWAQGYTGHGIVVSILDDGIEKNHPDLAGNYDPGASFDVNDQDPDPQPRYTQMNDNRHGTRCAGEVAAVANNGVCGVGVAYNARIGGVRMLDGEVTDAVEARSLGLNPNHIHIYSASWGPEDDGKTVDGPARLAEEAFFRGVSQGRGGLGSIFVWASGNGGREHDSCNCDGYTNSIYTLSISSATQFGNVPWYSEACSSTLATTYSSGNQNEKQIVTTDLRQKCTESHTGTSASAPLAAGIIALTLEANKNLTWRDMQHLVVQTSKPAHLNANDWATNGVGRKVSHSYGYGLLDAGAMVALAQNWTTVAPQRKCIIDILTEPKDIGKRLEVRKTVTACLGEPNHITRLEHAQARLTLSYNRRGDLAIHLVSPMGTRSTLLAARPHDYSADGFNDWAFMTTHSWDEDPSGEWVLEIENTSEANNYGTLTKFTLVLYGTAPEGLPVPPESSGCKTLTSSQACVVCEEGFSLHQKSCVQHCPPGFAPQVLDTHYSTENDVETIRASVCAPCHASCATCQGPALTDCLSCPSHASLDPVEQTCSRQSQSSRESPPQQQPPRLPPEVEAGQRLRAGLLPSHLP
# TNF necrop inh = inhibitors of TNF-alpha induced necroptosis in Jurkat FADD-/- cells; Jurkat FADD-/- TNF necroptosis rescue, ATP luminescence, 24 h; 0 = TNF only, 100 = no-TNF cells; activation (protection from cell death), % at 10 µM; hit rate 0.068% among 220,000; AID 463075;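 active means activation, meaning protection from cell death, of at least 50% relative to plate controls; inactive means activation below 50%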;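 further: necroptosis triggered by 40 ng/mL TNF-alpha added together with compound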
# Dynein cargo inh = dynein cargo transport inhibition; 3617.4 mouse cells, GR-EGFP nuclear translocation imaging; test concentration mostly 20 µM; stimulated with dexamethasone, 1 µM; stronger effect = lower value; z-score, hits read low; hit rate 0.47% among 220,000; AID 1381;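 active means plate z-score of nuclear minus cytoplasmic receptor signal below a set negative limit, without overly bright fluorescence or cell loss, cut at about -3.5 in these data, passing the limit was not always enough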;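 further: z-score of nuclear minus cytoplasmic ring GR-EGFP intensity difference per well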
#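 Buffer or medium: tet-free, stripped-serum medium; Also added: dexamethasone, 1.0 µM final; Technique: high-content fluorescence imaging after fixation; Times: 48 h induction, 1 h compound, 30 min dex at 37 °C; Read-out: per-cell GR-EGFP intensity, nucleus versus surrounding cytoplasmic ring, well-averaged.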
# HSV replic up = HSV replication enhancement; HSV replication augmentation in cells, fold increase; maximum fold increase; hit rate 0.005% among 220,000; AID 1956; in the data active means maximum fold increase above about 1.5; tested in PC3 cells
# * hit, by the source's call; i = inactive; · = no result given; + = active, no number.
SMILES,L929 necroptosis,Autophagy mod,Furin inh,TNF necrop inh,Dynein cargo inh,HSV replic up
CC1CCN(S(=O)(=O)N2CCC(C(=O)NCc3cccs3)CC2)CC1,4,+,-23,0,0.67,i
CCO[C@H]1OC(C(=O)NCc2ccccc2)=C[C@@H](C(C)(C)C)[C@@H]1CCCO,·,·,·,·,·,i
O=C(CSCc1c(F)cccc1Cl)Nc1cccnc1,26,+,-17,-1,-0.68,i
Cn1cccc1/C=C1\Cc2ccccc2C1=O,49,i,-6,-2,-0.17,i
O=C(CS(=O)(=O)c1ccc2ccccc2c1)N1CCCCCC1,5,i,-20,-1,-1.1,·
COC(=O)/C=c1/s/c(=C(\C#N)C(=O)NCc2ccco2)n(-c2ccc(C)cc2)c1=O,0,+,-15,-2,-0.79,i
CCCOC(=O)/C(=C\c1ccc([N+](=O)[O-])o1)NC(=O)c1ccccc1,-1,+,-6,-4,-0.97,i
O=C(/C=C/c1ccccc1)c1ccccc1,1,i,-15,0,-0.83,i
O=C1C(Nc2ccc(O)cc2)=C/C(=N/S(=O)(=O)c2cccs2)c2ccccc21,7,+,-23,-12,-0.57,i
Nc1c(C(=O)Nc2nccs2)sc2nc(-c3cccs3)cc(C(F)(F)F)c12,0,+,-2,-2,-1.3,·
CCOC(=O)c1c2ccc(OCC(=O)N/N=C/c3ccc(C)cc3)cc2n2ccccc12,0,+,-11,-3,-1.8,·
O=C(CCCSc1nnnn1-c1cccc2ccccc12)c1ccc(F)cc1,0,i,-3,0,1.8,i
Cc1nn(C)c(C)c1CN(C)C(=O)CCCC(=O)O,1,i,25*,1,-0.21,i
Cc1cc(C)c2[nH]c(=O)c(CN(Cc3cccs3)C(=S)NCC3CCCO3)cc2c1 (stereo not given),1,i,-36,5,-0.44,i
COc1cc(/C=C2\CC/C(=C\c3cc(OC)c(OC)c(OC)c3)C2=O)cc(OC)c1OC,1,i,1,-2,0.076,i
OCCCc1nc2ccccc2[nH]1,0,i,-35,-1,0.75,i
Cc1ccc(-c2csc(NC(=O)CSc3nc4ccccc4c(=O)n3CCCN(C)C)n2)cc1,-2,+,-22,-14,0.039,i
CCN1/C(=C/c2cc[n+](C)cc2)C=Cc2cc(C)ccc21,0,i,-14,-3,0.02,i
COc1cc(/C=N/Nc2cccc(C)c2)ccc1OC(=O)c1ccco1,1,i,-20,0,-1.6,i
COc1ccccc1C(=O)N=Nc1c(O)[nH]c2ccc([N+](=O)[O-])cc12,1,+,5,-5,0.57,i
O=C(CCCN=C1NS(=O)(=O)c2ccccc21)OCc1cc([N+](=O)[O-])cc2c1OCOC2,0,+,-18,0,0.047,i
Nc1[nH]ncc1-c1ccc(Cl)cc1,0,+,-8,-4,-0.15,i
Cc1ccc(NC(=O)COc2ccccc2C(=O)NCCN(C)C)cc1,0,i,-17,1,-0.22,·
CCN(CC)C(=O)CS(=O)(=O)CC(=O)Nc1cc(OCCOC)c(Cl)cc1Cl,1,i,-19,0,-0.48,i
O=C(OCCN1CCCCC1)c1ccccc1Cl,0,i,-16,1,0.57,i
CCCCN(CC)CCNC(=O)c1cc2c(=O)n(C)c3ccccc3c2n1C,75,i,-14,4,0.08,i
O=C(COc1cccc2c1CCN(Cc1ccc(Br)cc1)C2=O)NCc1ccco1,2,i,-16,-2,-0.16,·
COc1ccc(CNCCc2ccc(Cl)cc2)cc1OCc1ccccc1,0,+,-14,1,-0.63,i
OCOCCCn1c(C2CCCN2c2nc(-c3ccc(F)cc3)cs2)nc2cc(Cl)c(N3CCCCC3)cc21 (stereo not given),·,·,·,·,·,i
COC(=O)c1sc(N2C(=O)c3oc4ccccc4c(=O)c3C2c2cccs2)nc1C (stereo not given),0,+,-11,0,-0.089,i

# High-throughput results (PubChem BioAssay)
